Laboratory results as given in ChEMBL document CHEMBL1125054, “1-(aminoalkyl)-2-phenylindoles as novel pure estrogen antagonists” (J Med Chem, 1990).

Key:
[1] = target: Estrogen receptor (Bos taurus) (UniProt Q9XSB5+P49884); assay: Relative binding affinity to calf uterine estrogen receptor; format: protein assay
Procedure, shortened: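 Calf uterine cytosol (105000g supernatant, 3 mg/mL protein in the assay) in Tris/EDTA/NaN3 buffer pH 7.5, with 5 nM 17β-[3H]estradiol and competitor at 10^-9–10^-5 M. Incubated 18 h at 4 °C; bound and free ligand separated with dextran-coated charcoal. Nonspecific binding defined with 5 μM estradiol. RBA = ratio of molar concentrations of estradiol and compound giving 50% displacement × 100.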

[2] = target: T1, Estrogen receptor (Mus musculus) (UniProt O08537+P19785); assay: Anti-uterotrophic effect in mice at 125 ug; format: functional
T1 sequence (O08537 whole entry, looked up): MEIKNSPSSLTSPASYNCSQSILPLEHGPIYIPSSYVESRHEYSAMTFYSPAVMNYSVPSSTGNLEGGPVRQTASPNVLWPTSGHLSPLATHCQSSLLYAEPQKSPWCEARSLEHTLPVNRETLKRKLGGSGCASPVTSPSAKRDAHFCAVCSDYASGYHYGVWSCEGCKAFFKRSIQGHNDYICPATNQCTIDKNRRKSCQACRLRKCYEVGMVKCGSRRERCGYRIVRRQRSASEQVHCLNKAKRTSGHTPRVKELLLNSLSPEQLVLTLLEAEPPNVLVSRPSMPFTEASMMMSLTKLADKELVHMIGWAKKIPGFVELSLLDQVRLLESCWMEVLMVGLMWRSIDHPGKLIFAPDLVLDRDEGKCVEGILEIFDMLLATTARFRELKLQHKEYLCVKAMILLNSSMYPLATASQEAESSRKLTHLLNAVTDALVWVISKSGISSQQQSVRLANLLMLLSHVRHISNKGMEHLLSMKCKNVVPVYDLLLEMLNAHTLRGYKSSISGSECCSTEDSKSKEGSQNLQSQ
T1 sequence (P19785 whole entry, looked up): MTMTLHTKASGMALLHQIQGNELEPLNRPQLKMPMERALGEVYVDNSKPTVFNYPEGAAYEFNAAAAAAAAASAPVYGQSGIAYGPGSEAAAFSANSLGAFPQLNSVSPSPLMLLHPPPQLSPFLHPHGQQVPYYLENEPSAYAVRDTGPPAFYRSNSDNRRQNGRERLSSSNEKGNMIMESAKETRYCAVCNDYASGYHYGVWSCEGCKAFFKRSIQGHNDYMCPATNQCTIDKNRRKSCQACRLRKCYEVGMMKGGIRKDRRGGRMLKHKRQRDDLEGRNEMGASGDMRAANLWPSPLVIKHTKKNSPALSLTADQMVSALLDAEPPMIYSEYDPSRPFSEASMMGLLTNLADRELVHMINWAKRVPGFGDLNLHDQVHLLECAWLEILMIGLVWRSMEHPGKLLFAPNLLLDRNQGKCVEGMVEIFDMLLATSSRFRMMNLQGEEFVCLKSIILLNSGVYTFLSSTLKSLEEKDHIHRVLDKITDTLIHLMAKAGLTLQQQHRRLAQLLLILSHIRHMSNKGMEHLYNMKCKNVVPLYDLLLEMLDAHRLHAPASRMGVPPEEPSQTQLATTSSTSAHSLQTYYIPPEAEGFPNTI
Procedure, shortened: (§1)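 Immature female NMRI mice (20 days old), groups of 6-10, injected sc in olive oil (100 μL/animal) on three consecutive days with test compound plus 0.4 μg estrone per animal and day. Killed 24 h after last injection; uteri fixed in Bouin solution, dried at 100 °C for 24 h. Relative uterine weight = uterine dry weight (mg)/body weight (g) × 100; mean of six animals ± SD.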

[3] = target: T1, Estrogen receptor (Mus musculus); assay: Anti-uterotrophic effect in mice at 25 ug; format: functional; procedure, shortened: as §1
[4] = target: T1, Estrogen receptor (Mus musculus); assay: Anti-uterotrophic effect in mice at 5 ug; format: functional; procedure, shortened: as §1
[5] = target: T1, Estrogen receptor (Mus musculus); assay: Uterotrophic effect in mice at 125 ug; format: functional, tissue-based; conditions: Uterus
Procedure, shortened: (§2)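 Immature NMRI female mice, 20 days old, groups of 6-10, received test compound in olive oil (100 μL/animal) sc on three consecutive days; vehicle controls were included. At 24 h after the last dose, uteri were fixed in Bouin solution and dried at 100 °C for 24 h. Read-out was uterine dry weight (mg)/body weight (g) × 100, mean of six animals ± SD.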

[6] = target: T1, Estrogen receptor (Mus musculus); assay: Uterotrophic effect in mice at 25 ug; format: functional, tissue-based; conditions: Uterus; procedure, shortened: as §2
[7] = target: T1, Estrogen receptor (Mus musculus); assay: Uterotrophic effect in mice at 5 ug; format: functional, tissue-based; conditions: Uterus; procedure, shortened: as §2
[8] = target: T1, Estrogen receptor (Mus musculus); assay: Percent inhibition of uterotrophic effect in mice at 125 ug dose; format: functional
Procedure, shortened: (§3)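 Mice were immature female NMRI (20 days old) given sc injections in olive oil on three consecutive days, each containing 0.4 μg estrone plus test compound. Uteri were weighed dry 24 h after the last injection. Antagonism (%) = 100 − [(W_S,T − W_V)/(W_S − W_V) × 100], with relative uterine weights from estrone+compound, estrone alone and vehicle controls. Significance was tested by Mann-Whitney U test.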

[9] = target: T1, Estrogen receptor (Mus musculus); assay: Percent inhibition of uterotrophic effect in mice at 5 ug dose; format: functional; procedure, shortened: as §3
[10] = target: T1, Estrogen receptor (Mus musculus); assay: Uterotrophic effect in mice at 1 ug; format: functional, tissue-based; conditions: Uterus; procedure, shortened: as §2
[11] = target: T1, Estrogen receptor (Mus musculus); assay: Anti-uterotrophic effect in mice at 1 ug; format: functional; procedure, shortened: as §1
[12] = target: T1, Estrogen receptor (Mus musculus); assay: Percent inhibition of uterotrophic effect in mice at 1 ug dose; format: functional; procedure, shortened: as §3
[13] = target: T1, Estrogen receptor (Mus musculus); assay: Percent inhibition of uterotrophic effect in mice at 25 ug dose; format: functional; procedure, shortened: as §3

relative binding affinity (RBA) [1] | Relative uterine weight [2] | Relative uterine weight [3] | Relative uterine weight [4] | Relative uterine weight [5] | Relative uterine weight [6] | Relative uterine weight [7] | inhibition [8] | inhibition [9] | Relative uterine weight [10] | Relative uterine weight [11] | inhibition [12] | inhibition [13] | SMILES
14 | 30.9 | 52.5 | 46 | 22.4 | 18.2 | 16.1 | 61% | 23% |  |  |  |  | CCN(CC)CCCCCCC1C(c2ccc(O)cc2)=C(C)c2cc(O)ccc21 (stereo unspecified)
7.6 |  |  |  |  |  |  |  |  |  |  |  |  | CC1=C(c2ccc(O)cc2)C(CCCCCCCCN2CCCC2)c2ccc(O)cc21 (stereo unspecified)
12 |  |  |  |  |  |  |  |  |  |  |  |  | CC1=C(c2ccc(O)cc2)C(CCCCCCN(C)C)c2ccc(O)cc21 (stereo unspecified)
23 | 22.3 |  | 28.9 | 24.7 | 21.4 | 19.7 | 98% | 71% |  |  |  |  | CC1=C(c2ccc(O)cc2)C(CCCCCCN2CCCCC2)c2ccc(O)cc21 (stereo unspecified)
27 | 33.7 |  | 38.1 | 34 |  | 22.8 | 59% | 49% | 14.4 |  |  |  | CNCCCCCCC1C(c2ccc(O)cc2)=C(C)c2cc(O)ccc21 (stereo unspecified)
2.3 |  |  |  |  |  |  |  |  |  |  |  |  | Oc1ccc(C2=Cc3cc(O)ccc3C2CCCCCCN2CCCC2)cc1 (stereo unspecified)
11 |  |  |  |  |  |  |  |  |  |  |  |  | CC1=C(c2ccc(O)cc2)C(CCCCCCCN)c2ccc(O)cc21 (stereo unspecified)
 | 8.9 | 14.4 | 15.4 | 14.1 | 13.9 | 9 | 117% | 100% | 12.5 | 45.8 | 20% | 103% | CC1=C(c2ccc(O)cc2)C(CCCCCCN2CCCC2)c2ccc(O)cc21 (stereo unspecified)
1.3 |  |  |  |  |  |  |  |  |  |  |  |  | Oc1ccc(C2=Cc3cc(O)ccc3C2CCCCCCN2CCCCC2)cc1 (stereo unspecified)
15 | 40.8 | 44.6 | 53.2 | 34 | 23.6 | 17.8 | 51% | 25% |  |  |  | 43% | CC1=C(c2ccc(O)cc2)C(CCCCCCNCc2ccccc2)c2ccc(O)cc21 (stereo unspecified)
3.6 | 25.5 | 16.2 | 47.6 | 6.4 | 6.4 | 8 | 53% |  | 7.6 | 43.7 | 5% | 78% | CC1=C(c2ccc(O)cc2)C(CCCCN2CCCC2)c2ccc(O)cc21 (stereo unspecified)
25 | 16.2 | 15 | 30.1 | 16.9 | 12.4 | 11.9 | 99% | 68% | 10.9 | 65.9 |  | 102% | CC1=C(c2ccc(O)cc2)C(CCCCCCN)c2ccc(O)cc21 (stereo unspecified)
10 | 18 | 47.7 | 51.2 | 17.4 | 21.8 | 19.5 | 102% | 8% |  |  |  | 18% | CC1=C(c2ccc(O)cc2)C(CCCCCCN2CCOCC2)c2ccc(O)cc21 (stereo unspecified)
